Screening data: PubChem BioAssay, Johns Hopkins Ion Channel Center
This is a sample that favours compounds with a hit; in the whole collection about 3.5% have one here.
MrgX1 agonist = activates human MrgX1 receptor signaling; Q96LB2; MrgX1-HEK293 cells, Fluo-4 calcium fluorescence, agonist mode; stronger effect = higher value; B-score at 10 µM; actives 0.44% (n = 310,000); AID 588627;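 active = calcium response B-score plate-corrected fluorescence ratio at least 3 library SD, with starting fluorescence B-score inside 5 SD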
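Material: MrgX1-expressing HEK293 cells / Dosing: compound as first of three additions / Incubation: overnight seeding, then 1 h dark dye loading / Signal: Fluo-4 NW calcium fluorescence / Evaluation: B-scored fluorescence response ratio / Benchmarks: positive and negative control wells on each plate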
RGS4 pot = potentiators or activators of RGS4. HEK293 M3R/inducible RGS4, carbachol calcium flux Fluo4; stronger effect = lower value. B-score at 10 µM. actives 0.92% (n = 310,000);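 active = B-score of the integrated calcium signal more than 4 SD below the library mean, with starting fluorescence not abnormally high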;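 also: negative B-score means reduced calcium response which marks RGS4 activation or potentiation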
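Reagent: ECmax carbachol challenge; Test system: M3R-expressing HEK293 line, RGS4 induced by doxycycline; Schedule: overnight RGS4 induction, 30 min dye load 37 °C, 20 min compound RT; Detection: calcium dye Fluo4 fluorescence; Read-out: Agonist-evoked peak-minus-minimum fluorescence over baseline, integrated ratio, B score.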
MrgX1 allo act = human MrgX1 positive allosteric modulation, primary screen; Q96LB2; B-score at 10 µM; MrgX1-HEK293, Fluo-4 calcium flux, FDSS; stronger effect = higher value; actives 0.63% (n = 310,000);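 active = plate-corrected calcium response at least 3 library SD above typical, normal starting fluorescence, not activating the receptor alone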;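 also: compound read alongside a low EC10 to EC30 dose of BAM8-22 agonist; peak minus trough fluorescence over baseline measured at the second addition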
MrgX1 antagonist = human MrgX1 receptor antagonism, primary screen. B-score at 10 µM. MRGX1-HEK293 calcium flux, Fluo-4, BAM8-22 antagonism; stronger effect = lower value. Q96LB2. actives 1.3% (n = 310,000);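 active = calcium-response B-score plate-corrected more than 3 library SD below zero, starting fluorescence within 5 deviations, no agonist response on first addition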;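 also: peak minus trough fluorescence over baseline after final BAM8-22 challenge near maximal dose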
RGS4 inh = inhibitors of human RGS4. B-score at 10 µM. HEK293 M3R/RGS4 inducible, Fluo-4 calcium flux; stronger effect = higher value; triggered by carbachol at its EC20. actives 0.45% (n = 310,000);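 active = B-score, a plate-corrected calcium signal, over three deviations above library mean, with baseline fluorescence within five deviations of library mean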;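 also: RGS4 expression induced by doxycycline in cells with stable M3 receptor; B-score is computed from the integrated fluorescence ratio over baseline after carbachol; higher B-score means a larger calcium signal and so more RGS4 inhibition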
Target sequence (P49798 whole entry, looked up): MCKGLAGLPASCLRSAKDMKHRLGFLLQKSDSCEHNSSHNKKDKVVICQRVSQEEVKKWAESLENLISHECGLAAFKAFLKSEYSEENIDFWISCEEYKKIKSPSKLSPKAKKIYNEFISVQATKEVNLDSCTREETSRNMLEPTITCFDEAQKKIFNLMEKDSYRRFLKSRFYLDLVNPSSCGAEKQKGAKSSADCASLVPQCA
Each line names hits and unclear results; the compound was inactive in the other large screens.

O=C(O)CN1C(=O)/C(=C/C=C/c2ccccc2)SC1=S	none
OC(c1cccs1)(c1cccs1)C1C[N+]2(CF)CCC1CC2 (stereo not given)	RGS4 pot -8.4
CC12CC(NC(=O)N1c1cccc(C(=O)NCc3ccc4c(c3)OCO4)c1)c1cc(Cl)ccc1O2 (stereo not given)	MrgX1 antagonist -7
Cc1ccc(C2=Nc3ccccc3N(C(=O)c3ccccc3)C(C)C2)cc1 (stereo not given)	MrgX1 antagonist -8.9
COc1cc(N=c2ssnc2Cl)c(OC)cc1Cl	MrgX1 agonist 40.2
COc1ccccc1-c1nc2c(c(SCC(=O)N3CCCCC3)n1)Cc1c(CO)cnc(C)c1O2	RGS4 pot -8.1
CC(C)Oc1ccc(C(=O)NC2CCCCC2)cc1	none
CC(=O)N1CCN(S(=O)(=O)c2cccc(C(=O)NCCc3ccc(Cl)cc3)c2)CC1	none
Oc1c(C=Nc2ccc(Cl)cn2)sc2ccccc12	none
CCCCn1c(SCc2cccc([N+](=O)[O-])c2)nc2ccsc2c1=O	RGS4 pot -8.05
COC(=O)c1[nH]c2cc(C)ccc2c1NC(=O)CN1CCCc2ccccc21	RGS4 pot -7.3
O=C(O)c1ccc(Nc2ncnc3scc(-c4ccccc4)c23)cc1	MrgX1 agonist 30
Cc1oc2c(cc(NS(=O)(=O)c3ccc(F)cc3)c3ccccc32)c1C(=O)O	none
Cc1ccccc1NS(=O)(=O)c1ccc(C(=O)N2CCCC2)cc1	none
CCc1cc(C(=O)OCC(=O)N2CCC(c3ccccc3)=N2)sc1C	RGS4 pot -7.2
CC(C)c1nnc(NC(=O)COc2ccccc2[N+](=O)[O-])s1	none
Cc1ccnc(N2C(=O)c3cccc4c([N+](=O)[O-])ccc(c34)C2=O)c1	MrgX1 antagonist -5.17
CCN1CCN(c2ncc(C(=O)Nc3cc(Cl)c(OC)cc3OC)c3ccccc23)CC1	RGS4 pot -7.3 (no result: MrgX1 agonist, MrgX1 allo act, MrgX1 antagonist)
CC1CCN(c2cc(C#N)c(C#N)cc2[N+](=O)[O-])CC1	MrgX1 allo act 11
Cc1nnc(N2CCC(C(=O)N3CCCCCC3)CC2)c2nn(-c3ccc(Cl)cc3)c(C)c12	none
COc1cc(/C=N/NC(=O)C23CC4CC(CC(C4)C2)C3)cc(Br)c1O	none
CN1CCN(CCC=C2c3ccccc3Sc3ccc(S(=O)(=O)N(C)C)cc32)CC1	none (no result: RGS4 pot, RGS4 inh)
COc1ccc(C(=O)NC(=S)NNC(=O)c2ccc(NC(=O)C(C)C)cc2)cc1	MrgX1 antagonist -5.8
O=C(COc1ccccc1)Nc1nnc(-c2ccc(F)cc2)o1	none
CCOC(=O)CN1C(=O)NC(C)(c2ccc(OC(F)F)cc2)C1=O (stereo not given)	none
Cc1nc(SCC(=O)Nc2ccc3c(c2)OCO3)c(C#N)c2c1CCCC2	none
O=C(c1ccco1)N1CCN(Cc2cccc3ccccc23)CC1	none
COc1ccc(OCc2n(CC(=O)OC3CC(C)CCC3C(C)C)c3ccccc3[n+]2C)cc1 (stereo not given)	MrgX1 antagonist -14
O=C(/C=C/c1ccc(O)c(O)c1)NC(=O)c1ccccc1O	MrgX1 antagonist -7.8
COc1ccc(OC)c(C2=C/C(=C/c3ccccn3)C(=O)O2)c1	RGS4 pot -7.9
Cc1ccc(-c2nc(CSCC(=O)N3CCCC3)c(C)o2)cc1	none
CC(=O)Nc1ccc(S(=O)(=O)N2CCN=C2SCc2ccccc2C)cc1	none
COn1c(SCC(=O)N(C)C)nc2ccccc2c1=O	none
NC(=O)CN1CCN(Cc2ccc3c(c2)OCO3)CC1	none
CC(COc1ccc(C(C)C)cc1)NC(=O)c1ccc(Br)o1 (stereo not given)	none
COc1ccc(OCc2cc(C(=O)NCCN3CCCc4ccccc43)no2)c(Cl)c1	RGS4 pot -7.47
CCCCC(=O)NC(=S)NNC(=O)CCc1ccccc1	MrgX1 agonist 49.2
CCOC(=O)C1=C(CS(=O)(=O)c2ccc(C)cc2)NC(=O)NC1c1ccc(O)c(OC)c1 (stereo not given)	none
Cc1c(C(=O)Oc2cc(N)n(S(C)(=O)=O)n2)cccc1[N+](=O)[O-]	MrgX1 allo act 6.7
CCC1(C(=O)c2ccc(Cl)cc2)C2c3ccccc3OC(=O)C21C(=O)Nc1ccccc1 (stereo not given)	none
